ChEMBL document CHEMBL1139491 (J Med Chem, 2005)

Columns and labels:
A549 [1] = assay: Tested for cytotoxicity towards A549 cell line (human lung carcinoma); Not active; type: functional, cell-based
MCF7 [2] = assay: Tested for cytotoxicity towards MCF-7 cell line (human breast cancer); Not active; type: functional, cell-based
T47D [3] = assay: Tested for cytotoxicity towards T47D cell line (human breast cancer); Not active; type: functional, cell-based
[4] = target: T1, Aryl hydrocarbon receptor (Oryctolagus cuniculus, UniProt O02747); assay: Binding affinity for aryl hydrocarbon receptor (AhR) of rabbit liver cytosol incubated with 0.2 nM [3H]-TCDD; Antagonist
T1 sequence (O02747 whole entry): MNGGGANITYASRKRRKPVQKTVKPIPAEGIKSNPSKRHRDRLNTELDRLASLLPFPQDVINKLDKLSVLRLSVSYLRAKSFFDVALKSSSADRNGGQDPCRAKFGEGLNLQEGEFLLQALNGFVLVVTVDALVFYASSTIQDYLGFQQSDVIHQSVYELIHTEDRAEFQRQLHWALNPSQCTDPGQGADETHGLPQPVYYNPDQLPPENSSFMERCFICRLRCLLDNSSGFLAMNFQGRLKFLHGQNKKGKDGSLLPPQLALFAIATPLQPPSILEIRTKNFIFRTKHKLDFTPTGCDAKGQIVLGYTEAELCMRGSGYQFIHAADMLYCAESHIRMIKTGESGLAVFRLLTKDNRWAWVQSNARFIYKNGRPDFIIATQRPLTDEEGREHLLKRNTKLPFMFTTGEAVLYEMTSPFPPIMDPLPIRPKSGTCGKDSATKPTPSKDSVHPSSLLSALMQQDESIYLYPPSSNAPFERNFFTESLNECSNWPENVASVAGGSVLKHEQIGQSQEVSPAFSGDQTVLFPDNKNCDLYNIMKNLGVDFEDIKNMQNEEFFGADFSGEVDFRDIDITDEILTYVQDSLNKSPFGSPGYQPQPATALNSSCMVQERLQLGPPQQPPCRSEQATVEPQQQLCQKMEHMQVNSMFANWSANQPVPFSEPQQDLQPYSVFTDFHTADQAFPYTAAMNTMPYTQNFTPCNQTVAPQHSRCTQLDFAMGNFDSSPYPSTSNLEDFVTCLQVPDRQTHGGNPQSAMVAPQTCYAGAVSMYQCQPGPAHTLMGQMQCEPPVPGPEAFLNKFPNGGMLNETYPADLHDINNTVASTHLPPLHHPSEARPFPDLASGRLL
Procedure, shortened: (§1)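 Rabbit liver cytosol incubated with 0.2 nM [3H]-TCDD plus unlabeled ligand at 12 concentrations spanning 0.1 nM to 1 µM. Competitive displacement measured, and IC50 obtained by iterative curve fitting.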

Estrogen receptor [5] = target: T2, Estrogen receptor (Homo sapiens, UniProt P03372); assay: Binding affinity for estrogen receptor (ER) alpha of MCF-7 cell cytosol incubated with 2 nM [3H]estradiol; type: cell-based
T2 sequence (P03372 whole entry): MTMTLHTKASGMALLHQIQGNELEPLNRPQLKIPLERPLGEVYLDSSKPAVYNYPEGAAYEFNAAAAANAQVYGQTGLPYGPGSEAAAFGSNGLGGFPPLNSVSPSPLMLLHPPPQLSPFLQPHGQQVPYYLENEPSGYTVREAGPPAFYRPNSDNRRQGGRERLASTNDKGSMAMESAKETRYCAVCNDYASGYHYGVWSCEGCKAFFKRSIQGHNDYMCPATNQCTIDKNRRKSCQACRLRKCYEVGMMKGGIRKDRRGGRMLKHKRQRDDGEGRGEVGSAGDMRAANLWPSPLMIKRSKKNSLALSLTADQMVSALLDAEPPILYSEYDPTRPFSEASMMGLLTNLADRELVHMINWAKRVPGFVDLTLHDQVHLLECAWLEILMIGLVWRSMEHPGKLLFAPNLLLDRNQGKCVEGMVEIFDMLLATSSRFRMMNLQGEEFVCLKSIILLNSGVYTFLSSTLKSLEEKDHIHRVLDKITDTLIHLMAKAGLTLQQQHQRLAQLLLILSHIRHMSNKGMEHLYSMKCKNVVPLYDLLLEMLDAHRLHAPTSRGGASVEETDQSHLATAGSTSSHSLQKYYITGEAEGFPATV
Procedure, shortened: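 Cytosol from MCF-7 cells, which express only the ERα isoform, incubated with 2 nM [3H]-estradiol and unlabeled ligand at eight concentrations from 10 nM to 10 µM. IC50 derived by iterative curve fitting, and Ki calculated using a Kd of 0.1 nM.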

T47D [6] = assay: Tested for cytotoxicity towards T47D cell line (human breast cancer); type: functional, cell-based
A549 [7] = assay: Tested for cytotoxicity towards A549 cell line (human lung carcinoma); type: functional, cell-based
MCF7 [8] = assay: Tested for cytotoxicity towards MCF-7 cell line (human breast cancer); type: functional, cell-based
Estrogen receptor [9] = target: T2, Estrogen receptor; assay: Binding affinity for estrogen receptor (ER) alpha of MCF-7 cell cytosol incubated with 2 nM [3H]estradiol; Agonist; type: cell-based
Procedure, shortened: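 ERα-only cytosol from MCF-7 cells, incubated with 2 nM [3H]-estradiol and eight concentrations (10 nM–10 µM) of unlabelled ligand. IC50 came from iterative curve fitting, and Ki was calculated using Kd 0.1 nM. Agonist status: stimulation of ERE-driven luciferase in MELN reporter cells after 8 h, with or without 1 nM 17β-estradiol; luciferase activity was the read-out.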

[10] = target: T1, Aryl hydrocarbon receptor; assay: Binding affinity for aryl hydrocarbon receptor (AhR) of rabbit liver cytosol incubated with 0.2 nM [3H]-TCDD; Agonist; procedure, shortened: as §1

| Compound | Concentration (A549 [1]) [µM] | Concentration (MCF7 [2]) [µM] | Concentration (T47D [3]) [µM] | Ki [4] [µM] | Ki (Estrogen receptor [5]) [µM] | Concentration (T47D [6]) [µM] | Concentration (A549 [7]) [µM] | Concentration (MCF7 [8]) [µM] | Ki (Estrogen receptor [9]) [µM] | Ki [10] [µM] |
| --- | --- | --- | --- | --- | --- | --- | --- | --- | --- | --- |
| COc1cccc(/C=C/c2cc(Cl)cc(Cl)c2)c1 | > 10 | > 10 | > 10 | 0.0057 | > 100 | – | – | – | – | – |
| COc1ccc(/C=C/c2cc(F)cc(F)c2)cc1 | > 10 | > 10 | > 10 | 0.0092 | > 100 | – | – | – | – | – |
| FC(F)(F)c1cccc(/C=C/c2cc(Cl)cc(Cl)c2)c1 | > 10 | > 10 | > 10 | 0.0068 | > 100 | – | – | – | – | – |
| FC(F)(F)c1ccc(/C=C/c2cc(C(F)(F)F)cc(C(F)(F)F)c2)cc1 | > 10 | > 10 | > 10 | 0.0021 | > 100 | – | – | – | – | – |
| CCOc1ccc(/C=C\c2cc(OC)cc(OC)c2)cc1 | – | – | – | 0.065 | – | < 0.1 | < 0.1 | < 0.1 | 0.136 | – |
| Clc1ccc(/C=C\c2cc(Cl)cc(Cl)c2)cc1 | – | – | – | 0.013 | > 100 | < 100 | < 100 | < 100 | – | – |
| COc1cc(/C=C/c2ccc(F)cc2)cc(OC)c1 | – | – | – | 0.0031 | > 100 | > 10 | > 10 | > 10 | – | – |
| FC(F)(F)c1ccc(/C=C\c2cc(Cl)cc(Cl)c2)cc1 | > 10 | > 10 | > 10 | 0.014 | > 100 | – | – | – | – | – |
| COc1ccc(/C=C\c2cc(Cl)cc(Cl)c2)cc1 | > 10 | > 10 | > 10 | 0.012 | > 100 | – | – | – | – | – |
| Oc1ccc(/C=C/c2cc(O)cc(O)c2)cc1 [RESVERATROL] | – | – | – | – | – | – | – | – | 0.785 | – |
| COc1ccc(/C=C/c2cc(Cl)cc(Cl)c2)cc1 | > 10 | > 10 | > 10 | 0.0014 | > 100 | – | – | – | – | – |
| FC(F)(F)c1ccc(/C=C\c2cc(C(F)(F)F)cc(C(F)(F)F)c2)cc1 | > 10 | > 10 | > 10 | 0.06 | > 100 | – | – | – | – | – |
| COc1ccc(/C=C\c2cc(F)cc(F)c2)cc1 | > 10 | > 10 | > 10 | 0.022 | > 100 | – | – | – | – | – |
| COc1cc(/C=C\c2ccc(F)cc2)cc(OC)c1 | – | – | – | 0.096 | > 100 | > 10 | > 10 | > 10 | – | – |
| Fc1ccc(/C=C\c2cc(F)cc(F)c2)cc1 | > 10 | > 10 | > 10 | 0.063 | > 100 | – | – | – | – | – |
| COc1ccc(/C=C/c2cc(OC)cc(OC)c2)cc1 [TRISMETHOXYRESVERATROL] | – | – | – | 0.0077 | – | < 100 | < 100 | < 100 | 0.261 | – |
| FC(F)(F)c1cccc(/C=C\c2cc(Cl)cc(Cl)c2)c1 | > 10 | > 10 | > 10 | 0.019 | > 100 | – | – | – | – | – |
| CCCCOc1ccc(/C=C/c2cc(OC)cc(OC)c2)cc1 | – | – | – | 0.02 | > 100 | > 10 | > 10 | > 10 | – | – |
| CCCCOc1ccc(/C=C\c2cc(OC)cc(OC)c2)cc1 | – | – | – | 0.043 | > 100 | – | – | – | – | – |
| COc1cccc(/C=C\c2cc(Cl)cc(Cl)c2)c1 | > 10 | > 10 | > 10 | 0.024 | > 100 | – | – | – | – | – |
| Fc1ccc(/C=C/c2cc(F)cc(F)c2)cc1 | > 10 | > 10 | > 10 | 0.0038 | > 100 | – | – | – | – | – |
| Clc1ccc(/C=C/c2cc(Cl)cc(Cl)c2)cc1 | > 10 | > 10 | > 10 | 0.0012 | > 100 | – | – | – | – | – |
| FC(F)(F)c1ccc(/C=C/c2cc(Cl)cc(Cl)c2)cc1 | > 10 | > 10 | > 10 | – | > 100 | – | – | – | – | 0.0002 |
| CCOc1ccc(/C=C/c2cc(OC)cc(OC)c2)cc1 | – | – | – | 0.005 | – | < 0.1 | < 0.1 | < 0.1 | 0.381 | – |
| COc1ccc(/C=C\c2cc(OC)cc(OC)c2)cc1 [8Z-3,4',5-TRIMETHOXYSTILBENE] | – | – | – | 0.075 | – | – | – | – | 0.132 | – |
